In ChEMBL document CHEMBL1833941, “Structural requirement of arylindolylpropenones as anti-bladder carcinoma cells agents” (Bioorg Med Chem, 2011):
Activity calls are given as the source filed them. No cut-off for these calls is given here.

Assays:
RT-112 [1] = assay: Antiproliferative activity against human RT112 cells after 48 hrs by MTT assay; assay type: functional, cell-based; conditions: RT-112, 48 h
In short: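 RT112 bladder carcinoma cells in RPMI 1640 with 10% FCS and 2 mM glutamine, 37 °C, 5% CO2. Seeded 3×10^3 cells/well, treated after 24 h with a concentration series for 48 h; DMSO vehicle control. MTT 3 h at 37 °C, formazan dissolved in DMSO, A570 with 650 nm reference. Survival relative to vehicle (100%); IC50 from dose-response curves; triplicates, three independent experiments.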

RT-112 [2] = assay: Cell cycle arrest in human RT112 cells by accumulation of cells at G2/M phase at 3 uM after 12 hrs by propidium iodide-staining-based flow cytometry (reference value: 14%); assay type: functional
RT-112 [3] = assay: Cell cycle arrest in human RT112 cells by accumulation of cells at S phase at 3 uM after 12 hrs by propidium iodide-staining-based flow cytometry (reference value: 17%); assay type: functional
RT-112 [4] = assay: Cell cycle arrest in human RT112 cells by accumulation of cells at G2+M phase at 3 uM after 24 hrs by propidium iodide-staining-based flow cytometry (reference value: 14%); assay type: functional
RT-112 [5] = assay: Cell cycle arrest in human RT112 cells by accumulation of cells at G1 phase at 3 uM after 12 hrs by propidium iodide-staining-based flow cytometry (reference value: 69%); assay type: functional
RT-112 [6] = assay: Induction of apoptosis in human RT112 cells assessed as hypodiploid DNA at sub-G1 phase after 48 hrs by propidium iodide-staining-based flow cytometry; assay type: functional, cell-based
In short: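 Same PI/RNase flow cytometry as the cell cycle work in RT112 cells, with treatment extended to 48 h. Apoptosis scored as a hypodiploid (sub-G1) DNA peak; DMSO vehicle as control.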

RT-112 [7] = assay: Cell cycle arrest in human RT112 cells by accumulation of cells at G2+M phase at 4 uM after 24 hrs by propidium iodide-staining-based flow cytometry (reference value: 14%); assay type: functional
RT-112 [8] = assay: Cell cycle arrest in human RT112 cells by accumulation of cells at G2+M phase at 4 uM after 12 hrs by propidium iodide-staining-based flow cytometry (reference value: 14%); assay type: functional

COc1ccc(/C=C/C(=O)c2cn(C)c3ccccc23)c(OC)c1
IC50 (RT-112 [1]): 57.7 µM

Cn1cc(/C=C/C(=O)c2cn(C)c3ccccc23)c2ccccc21
IC50 (RT-112 [1]): 63 µM

COc1cc(/C=C/C(=O)c2cn(C)c3ccccc23)cc(OC)c1OC
IC50 (RT-112 [1]): 42.4 µM

Cn1cc(C(=O)/C=C/c2ccccc2F)c2ccccc21
IC50 (RT-112 [1]): 28.7 µM

COc1cc(OC)c(C(=O)/C=C/c2ccc3c(ccn3C)c2)c(OC)c1
IC50 (RT-112 [1]): 54.3 µM

COc1cc(OC)c(/C=C/C(=O)c2cn(C)c3ccc(C(=O)O)cc23)c(OC)c1
IC50 (RT-112 [1]): 86.1 µM

CN1CCN(c2ccc(/C=C/C(=O)c3cn(C)c4ccccc34)cc2)CC1
IC50 (RT-112 [1]): 11.7 µM

COc1cc(OC)c(/C=C/C(=O)c2cn(C)c3ccccc23)c(OC)c1
Activity (RT-112 [2]): 74%
Activity (RT-112 [3]): inactive
Activity (RT-112 [4]): Active
Activity (RT-112 [5]): 16%
Activity (RT-112 [6]): Active
IC50 (RT-112 [1]): 3.2 µM

Cn1cc(C(=O)/C=C/c2c(Cl)cccc2Cl)c2ccccc21
IC50 (RT-112 [1]): 7.8 µM

COc1cccc(OC)c1/C=C/C(=O)c1cn(C)c2ccccc12
IC50 (RT-112 [1]): 47.4 µM

Cn1cc(C(=O)/C=C/c2ccccc2)c2ccccc21
IC50 (RT-112 [1]): 30.6 µM

CN1CCN(c2ccccc2/C=C/C(=O)c2cn(C)c3ccccc23)CC1
IC50 (RT-112 [1]): 26.4 µM

COc1cc(OC)c(/C=C/C(=O)c2cn(C)c3ccc(OC)cc23)c(OC)c1
Activity (RT-112 [2]): 91%
Activity (RT-112 [3]): inactive
Activity (RT-112 [4]): Active
Activity (RT-112 [5]): 5%
Activity (RT-112 [6]): Active
IC50 (RT-112 [1]): 3.1 µM

CN(C)c1ccc(/C=C/C(=O)c2cn(C)c3ccccc23)cc1
IC50 (RT-112 [1]): 7.5 µM

Cn1ccc2cc(/C=C/C(=O)c3cn(C)c4ccccc34)ccc21
Activity (RT-112 [7]): 34%
Activity (RT-112 [6]): Active
Activity (RT-112 [8]): 65%
IC50 (RT-112 [1]): 4 µM
